# SR-BI DiI-HDL act: activators of SR-BI mediated HDL lipid uptake; activation, % at 12.5 µM; 320,000 compounds, 0.096% hits; CHO ldlA[mSR-BI] cells, DiI-HDL uptake fluorescence, 3 h; 100 = double the neutral-control signal; AID 504775;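 active = mean replicate activation of at least 60% and every replicate at or above 60%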;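 note: 0% = median plate neutral-control signal and 100% = twice that signal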
#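 System: LDL receptor-deficient CHO ldlA cells overexpressing murine SR-BI | Timing: 3 h uptake period with compound, 37 °C | Medium: HEPES-buffered (25 mM, pH 7.4) F12 plus 0.5% BSA | Dosing: Single-point compound dose | Signal: Bottom-read fluorescence, 550/595 nm | Read-out: Retained DiI signal reflecting DiI-HDL uptake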
# AHR act: activates the human aryl hydrocarbon receptor; 320,000 compounds, 2.5% hits; P35869; AHR-responsive luciferase reporter cells, luminescence; activation, % at 5 µM; in the data active = activation above about 47%;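 note: 0% = vehicle wells and 100% = reference agonist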
# SR-BI DiI inh: mouse SR-BI HDL lipid transfer inhibition; AID 488896; 320,000 compounds, 0.96% hits; inhibition, % at 12.5 µM; ldlA[mSR-BI] CHO cells, DiI-HDL uptake fluorescence, 3 h;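 active = mean replicate inhibition of at least 70% and a set share of replicates each scoring 70 or more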;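 note: 0% = median of neutral control wells and 100% = median of positive control wells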
# ABCB6 inh MLPCN: blocks the human ABCB6 transporter. Q9NP58. K562-ABCB6 porphyrin accumulation, flow cytometry, 1 h; stronger effect = lower value. fluorescence ratio to DMSO, % at 10 µM. 360,000 compounds, 0.19% hits. AID 602162;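 active = fluorescence ratio to DMSO below 75%, the collection mean minus 3 SD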;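 note: signal is porphyrin accumulated inside mitochondria; 100% equals median channel fluorescence of DMSO control wells; lower ratio means ABCB6 inhibition with less porphyrin fluorescence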
# Target sequence (Q9NP58 whole entry, looked up): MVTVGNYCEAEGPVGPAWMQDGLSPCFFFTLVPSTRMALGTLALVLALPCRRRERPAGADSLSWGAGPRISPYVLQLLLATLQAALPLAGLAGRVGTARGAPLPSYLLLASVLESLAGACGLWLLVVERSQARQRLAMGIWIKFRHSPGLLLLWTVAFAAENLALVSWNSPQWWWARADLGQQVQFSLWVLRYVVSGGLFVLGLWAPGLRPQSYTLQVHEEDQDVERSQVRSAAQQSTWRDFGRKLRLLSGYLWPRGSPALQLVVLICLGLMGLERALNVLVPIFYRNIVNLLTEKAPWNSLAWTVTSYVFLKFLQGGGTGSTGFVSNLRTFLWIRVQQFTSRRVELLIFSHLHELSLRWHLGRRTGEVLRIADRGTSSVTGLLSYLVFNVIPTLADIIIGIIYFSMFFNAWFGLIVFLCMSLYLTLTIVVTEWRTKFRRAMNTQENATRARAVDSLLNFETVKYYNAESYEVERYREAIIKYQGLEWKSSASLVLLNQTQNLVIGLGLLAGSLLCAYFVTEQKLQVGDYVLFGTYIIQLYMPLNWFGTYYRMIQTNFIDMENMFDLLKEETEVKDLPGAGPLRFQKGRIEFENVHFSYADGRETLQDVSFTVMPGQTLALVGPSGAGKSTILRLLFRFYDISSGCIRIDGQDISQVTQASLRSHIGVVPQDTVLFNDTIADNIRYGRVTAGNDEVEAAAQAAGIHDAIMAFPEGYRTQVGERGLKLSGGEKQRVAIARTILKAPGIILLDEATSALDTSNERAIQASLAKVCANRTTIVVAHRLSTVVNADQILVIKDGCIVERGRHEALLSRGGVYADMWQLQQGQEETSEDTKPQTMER
# HIF act: HIF pathway transcriptional activation | 300,000 compounds, 0.32% hits | U2OS HRE-luciferase reporter, luminescence; normalized: DMSO 0%, desferrioxamine 100% | activation, % at 7.5 µM (by protocol);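 active = mean activation of at least 10% of the iron chelator positive control signal, with at least half of replicates also reaching 10%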
# GAA850 FXN act: activators of GAA850 frataxin (FXN) promoter | HEK293 lucGAA850 FXN promoter luciferase reporter, 24 h; percent of 10 µM SAHA response | activation, % at 6 µM | 360,000 compounds, 0.56% hits | AID 540364;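 active = activation above the average of all compounds screened plus 3 SD, cutoff fixed separately per campaign, cut at about 7.5% in these data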;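 note: 0% = DMSO wells and 100% = 10 µM SAHA wells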
# AHR act cf: confirmation of human aryl hydrocarbon receptor activators. activation, % at 9 µM. shares compounds with AHR act. AID 2845. human cells, AHR-responsive luciferase reporter, luminescence. 2,300 compounds, 87% hits; in the data active = activation above about 49%;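 note: HepG2 hepatoma cells carrying a DRE-driven firefly luciferase reporter; 0% = vehicle wells and 100% = reference agonist wells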
# PXR counter: PXR activation, counter-screen for AHR activators. AID 434939. cell-based PXR reporter, luciferase luminescence. 2,300 compounds, 88% hits. shares compounds with AHR act. activation, % at 11.6 µM; in the data active = activation above about 11%;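 note: human hepatoma DPX-2 cells expressing full-length human PXR; 0% = DMSO and 100% = reference agonist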
# Starred values were filed as active, the others as inactive; . = no result given. A selection: hits, their analogues and other compounds. The true share with any hit is near 3.9%.
SMILES,SR-BI DiI-HDL act,AHR act,SR-BI DiI inh,ABCB6 inh MLPCN,HIF act,GAA850 FXN act,AHR act cf,PXR counter
CN1CCN(CCCNC(=O)c2ccc(CS(=O)(=O)c3ccc(Br)cc3)o2)CC1,12,81*,-12,103,0,1,6,12*
CN1CCN(C(=O)C2(NC(=O)NCc3ccccc3)CCCCC2)CC1,13,1,-13,96,0,2,.,.
COc1ccc(OC)c2c1C(=O)C(Cl)=C(Cl)C2=O,-31,137*,31,116,-6,-10,-4,-7
N=C(N)SCCc1cnc[nH]1,13,-2,-13,97,.,-1,.,.
COC(=O)c1ccc(OC)c(NS(=O)(=O)c2ccc(-n3cnnn3)cc2)c1,17,1,-17,100,-9,1,.,.
O=C(CSc1ncccn1)N/N=C/c1ccc2c(c1)OCO2,-1,38,1,96,1,4,.,.
CCOC(=O)Cc1cc(-c2ccc(O)cc2)nc2ccc3ccccc3c12,-48,102*,48,96,1,0,92*,.
CCCN1Cc2cccc(C(=O)NCc3ccc4c(c3)OCO4)c2C1=O,5,80*,-5,95,-2,0,50*,141*
Cc1cc(C)c2nc(SCC(=O)N3CC(=O)Nc4ccccc43)c(C#N)cc2c1,-22,92*,22,97,2,2,76*,77*
CCOc1ccc(CCNC(=O)c2nnn(CC(=O)Nc3ccc(OC)cc3)c2N)cc1OCC,-41,1,41,101,1,1,.,.
COC(=O)Cc1ccc(NC(=S)Nc2ccccn2)cc1,-6,1,6,94,1,1,.,.
O=C(Nc1nc2c(s1)COc1ccccc1-2)c1cccs1,-27,129*,27,90,1,1,129*,16*
O=C(Nc1nc2ccc(F)cc2s1)c1cccs1,-28,99*,28,99,0,5,136*,9
Cc1ccc2c(c1)[C@H]1[C@H](CO2)[C@H](c2ccccc2)[C@]2(C)C(=O)NCC(=O)N12,1,-1,5,97,.,1,.,.
CSCCC(NC(=O)c1ccccc1Cl)C(=O)N1CCC1 (centres undefined),17,1,-17,101,0,1,.,.
Cc1ccc(Nc2nc(N)nc(-c3oc4ccccc4c3C)n2)cc1,-13,104*,13,97,9,3,-7,85*
Cc1cc(C)c2sc(N(CCCN(C)C)C(=O)c3ccc(S(=O)(=O)N4CCc5ccccc5C4)cc3)nc2c1,-20,10,20,102,-3,-4,.,.
CC(=O)c1c(C)[nH]c(C(=O)Nc2ccc(C)c(S(=O)(=O)N(C)C)c2)c1C,-63,0,63,101,-1,5,.,.
CCOc1ccc(CCNC(=O)c2cccnc2N2CCCC2)cc1OCC,-29,6,29,97,0,2,.,.
O=c1c2ccccc2ncn1-c1ccc(Cl)cc1,7,112*,-7,99,1,4,115*,10
Cc1ccc(CSc2nnc(-c3ccc4c(c3)OCO4)o2)cc1,11,20,-11,107,0,1,.,.
Cc1onc(-c2c(F)cccc2Cl)c1C(=O)NCc1ccc(F)cc1,-18,5,18,93,0,1,.,.
COc1cc(-c2nc(-c3ccccc3)c(-c3ccc(F)cc3)[nH]2)cc2c1OCO2,-85,116*,85*,98,0,0,84*,66*
O=C(Nc1cccc2nsnc12)c1ccc2c(c1)OCO2,-17,118*,17,103,2,3,127*,30*
Cc1ccc(Nc2n[nH]c(C)c2[N+](=O)[O-])c(C)c1,-6,132*,6,88,1,6,127*,15*
SMILES,SR-BI DiI-HDL act,AHR act,SR-BI DiI inh,ABCB6 inh MLPCN,HIF act,GAA850 FXN act,AHR act cf,PXR counter
c1coc(-c2nnc(NC3=NCCC3)o2)c1,-2,10,2,102,2,1,.,.
COc1ccc(S(=O)(=O)N2CCC(C(=O)NCc3ccccn3)CC2)cc1OC,7,0,-7,101,-1,-2,.,.
O=C(O)C1CSC(c2ccc(O)c([N+](=O)[O-])c2)N1 (centres undefined),-14,.,14,101,.,0,.,.
CCNC(=O)/C(C#N)=C/c1c(N2CCN(c3ccccc3)CC2)nc2c(C)cccn2c1=O,9,80*,-9,91,-1,1,69*,19*
CCS(=O)(=O)c1ccc(O)c(NC(=O)/C=C/c2ccc(Cl)cc2)c1,16,5,-16,99,0,0,.,.
Nc1c(C(=O)c2ccc(Cl)cc2)oc2ccccc12,-34,113*,34,89,4,6,169*,16*
C[C@H]1CC[C@@]2(O[C@@H](CCO)C[C@@H](O)[C@@H]2O)O1,0,-1,0,97,0,0,.,.
Cc1ccsc1/C=N/n1c(-c2ccccc2)n[nH]c1=S,23,80*,-23,93,0,4,68*,46*
Cc1nn(CC(=O)Nc2ccc(C(=O)N3CCCC3)cc2)c(=O)c2ccccc12,-19,86*,19,96,-1,0,5,5
Cc1sc(-c2c(C#N)c(N)nc3c2CCCCCC3)cc1[N+](=O)[O-],-3,0,3,102,0,2,.,.
O=C(O)CSc1nnc(Cn2c(=O)sc3ccccc32)n1-c1cccc(Cl)c1,-4,-1,4,104,0,0,.,.
CCCCNC(=O)[C@@H]1CC=C[C@@H]2CCN(Cc3ccc(Cl)c(Cl)c3)C(=O)[C@@H]21,-31,7,31,97,0,-2,.,.
COCCNC(=S)N1CCN(Cc2ccc3c(c2)OCO3)CC1,8,0,-8,96,0,0,.,.
O=C(NC(=S)Nc1ccc2cn[nH]c2c1)c1ccccc1,7,84*,-7,97,3,2,81*,75*
Cn1ccs/c1=N\C(=O)Nc1cccc(C(F)(F)F)c1,-4,106*,4,97,2,2,111*,60*
Clc1nc(-c2ccccn2)nc2scc(-c3ccccc3)c12,-11,80*,11,83,1,5,59*,25*
COc1ccc(CCNC(=O)/C=C/c2ccco2)cc1OC,-14,-1,14,100,0,4,.,.

# Compound activity as filed in PubChem.
